A selection: hits, their analogues and other compounds. The true share with any hit is near 1.2%.
IDE cell inh: inhibits human insulin-degrading enzyme in HEK cells. P14735. FAbetaB cleavage, fluorescence polarization. inhibition, % at 5.59 µM. 320,000 compounds, 0.41% hits. AID 434962;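 active means percent inhibition above the average of all tested compounds plus 3 SD, set per screening campaign, cut at about 16% in these data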;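 further: IDE supplied by intact live HEK cells; FP after avidin binding of uncleaved biotin substrate so inhibition keeps polarization high; 0% = DMSO wells and 100% = 60 µM reference IDE inhibitor Ii1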
IDE cell activ: activators of human insulin-degrading enzyme in cells; P14735; HEK cells, FAbeta-B cleavage, fluorescence polarization; 0% vehicle, 100% cell-free pure enzyme wells; activation, % at 5.96 µM; 340,000 compounds, 0.073% hits;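 active means activation above the mean of all tested compounds plus 3 SD, set per screening campaign, cut at about 17% in these data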
TPT1 inhibitor: blocks Candida albicans tRNA 2'-phosphotransferase. 300,000 compounds, 0.81% hits. inhibition, % at 5 µM. recombinant caTPT1, FP RNA substrate dephosphorylation;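 active means inhibition above the mean of all tested compounds plus 3 SD, set per screening campaign, cut at about 24% in these data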;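 further: plate controls were DMSO alone for no effect and ferristatin control at 100 nM for full effect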
proCasp3 act: activates human procaspase-3. P42574. recombinant procaspase-3 D3A, Ac-DEVD-pNA absorbance 405 nm. activation, % at 8.5 µM. 330,000 compounds, 0.11% hits;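 active means activation above the mean of all tested compounds plus 3 SD, cut at about 21% in these data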;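 further: 0% = DMSO alone and 100% = DMSO wells spiked with extra 5 µM PC-3 D3A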
Target sequence (P42574 whole entry D9A/D28A/D175A): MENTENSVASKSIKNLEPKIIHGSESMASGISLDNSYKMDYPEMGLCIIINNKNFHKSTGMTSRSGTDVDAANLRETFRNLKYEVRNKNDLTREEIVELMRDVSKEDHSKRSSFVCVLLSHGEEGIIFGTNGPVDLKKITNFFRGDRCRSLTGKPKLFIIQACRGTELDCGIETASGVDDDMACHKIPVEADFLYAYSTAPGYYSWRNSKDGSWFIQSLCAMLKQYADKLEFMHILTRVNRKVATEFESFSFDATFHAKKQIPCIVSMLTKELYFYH
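assay system = Procaspase-3 D3A mutant | signal = absorbance at 405 nm, 0 and 120 min | times = 1 h preincubation plus 2 h reaction at 25 °C | repeats = single replicate | read-out = % activation between DMSO and enzyme-spiked controls | medium = Zinc-free HEPES saline buffer with Triton X-100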
procasp7 counter: activates human procaspase-7, counter-screen for procaspase-3 activators; recombinant procaspase-7, Ac-DEVD-pNA absorbance 405 nm; D23A/D198A/D206A triple mutant, cannot self-cleave; scale: DMSO 0, 5 µM enzyme 100; activation, % at 8.5 µM; 330,000 compounds, 0.093% hits; P55210; AID 463210;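 active means percent activation above the screen-wide mean plus 3 SD, cut at about 25% in these data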
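Assay system: Uncleavable procaspase-7 mutant enzyme; Input: 2 µM procaspase-7 mutant as dispensed; Also added: DEVD-pNA substrate; Medium: Zinc-free HEPES pH 7.4 with 300 mM NaCl, 0.01% Triton X-100; Timing: 1 h compound preincubation, 2 h substrate cleavage, 25 °C; Measured by: Epi-absorbance of released pNA at 405 nm, two timepoints.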
TPT1 inh confirm: confirmation of Candida albicans TPT1 inhibitors. shares compounds with TPT1 inhibitor. recombinant caTPT1, fluorescence polarization, RNase T1 coupled. inhibition, % at 5 µM. 2,400 compounds, 74% hits. AID 2149;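 active means inhibition above the primary screen limit, the mean inhibition of all tested compounds plus 3 SD, cut at about 25% in these data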
RNase T1 counter: RNase T1 inhibition in TPT1 counter-screen; 2,400 compounds, 83% hits; shares compounds with TPT1 inhibitor; inhibition, % at 5 µM; RNase T1 cleavage, fluorescence polarization, 1536-well;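 active means inhibition above the solvent-only control well mean plus 3 SD, limit set per screening run, cut at about 23% in these data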;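 further: plate controls were DMSO wells with enzyme for no effect and wells without RNase T1 for full effect; inhibitors block cleavage so intact labeled substrate keeps polarization high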
Target sequence (P00651 whole entry, looked up): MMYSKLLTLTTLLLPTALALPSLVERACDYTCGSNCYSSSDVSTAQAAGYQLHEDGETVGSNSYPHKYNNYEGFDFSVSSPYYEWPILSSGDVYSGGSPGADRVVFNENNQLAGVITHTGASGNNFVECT
* marks the source's active call; other numbers are inactive results; . = no result given.

SMILES	IDE cell inh	IDE cell activ	TPT1 inhibitor	proCasp3 act	procasp7 counter	TPT1 inh confirm	RNase T1 counter
Nc1cccc2c1C(=O)N(CC(=O)NC13CC4CC(CC(C4)C1)C3)C2=O	3	-2	-14	12	10	.	.
COc1ccc(NC(=O)Nc2ccc3c(c2)OCO3)c(C)c1	2	5	-2	-7	-16	.	.
CN(C(=O)COc1ncnc2sccc12)C1CCCCC1	-4	3	.	6	0	.	.
N#Cc1c(-c2ccco2)cc(-c2ccccn2)nc1N	11	2	28*	-13	-13	15	18
Cc1c(OC(C)C(=O)NCc2ccccn2)ccc2c3c(c(=O)oc12)CCC3 (stereo not drawn)	2	5	-2	3	3	.	.
Cc1nc(S/C(=C/c2ccc(-c3cccc(Cl)c3)o2)C(=O)O)n[nH]1	-4	4	25*	-12	-1	35*	48*
CCC(C)Nc1nc(-c2c[nH]c3ccccc23)cs1 (stereo not drawn)	4	0	25*	-3	-5	23	33*
Cc1ccccc1C(=O)N1CCN(c2ccc(NC(=O)c3ccccc3[N+](=O)[O-])cc2)CC1	2	4	-3	2	2	.	.
CCCc1[nH]nc2c1C(c1cc(OC)cc(OC)c1)C(C#N)=C(N)O2 (stereo not drawn)	0	0	-4	-11	-12	.	.
CC(C)N1CCC(N2CCN(CC#Cc3ccccc3)CC2CCO)CC1 (stereo not drawn)	-1	7	-11	-1	-2	.	.
CC(C)NC(=O)COc1ccc(S(=O)(=O)N(C)Cc2ccccc2)cc1	-3	1	1	-4	12	.	.
O=C(OCCOCCN=C1NS(=O)(=O)c2ccccc21)c1ccccc1	1	2	-1	9	-2	.	.
COC(=O)c1c(SCC(=O)NC2CCCCC2)[nH]c2ccccc2c1=O	-2	2	25*	-2	1	19	30*
O=C(CCC(=O)N1CCOc2ccccc21)NCc1cccnc1	2	7	3	3	-3	.	.
CCOc1ccccc1C1C(C#N)=C(N)SC(N)=C1C#N	3	-7	82*	-28	-28	56*	67*
Cc1c(N=C/C=C2/N(C)c3ccccc3C2(C)C)c(=O)n(-c2ccccc2)n1C	5	1	42*	0	0	37*	48*
NC(=O)c1ccc(/C=N/O)[n+](Cc2ccccc2)c1	0	-1	-2	6	10	.	.
Cn1c(SCc2nc(-c3ccc(Br)cc3)no2)nnc1-c1ccco1	9	-8	2	4	1	.	.
O=C1/C(=C/c2ccc3c(c2)OCO3)Oc2cc(OCC(=O)N3CCC[C@H]3C(=O)O)ccc21	3	7	10	0	-2	.	.
COC(=O)CN1C(=S)N(c2ccc(OC)cc2)C(=O)/C1=C/c1ccc(N2CCOCC2)cc1	16	-5	151*	10	20	116*	123*
COc1cccc(C(C)=C2SC(=S)NC2=O)c1	.	-1	.	.	.	.	.
O=C(CCc1nc2ccccc2[nH]c1=O)N/N=C/c1ccccc1	2	2	3	11	4	.	.
O=C(Nc1ccc(-c2nc3ccccc3s2)c(O)c1)C1=COCCO1	7	-2	1	-18	4	.	.
COc1ccc(CN2CCNC(=O)C2CC(=O)NCCc2c[nH]c3ccccc23)c(OC)c1 (stereo not drawn)	-2	-1	2	3	0	.	.
CCNc1ccc(Br)cc(C(=O)/C=C/c2ccccc2Cl)c1=O	-3	1	53*	0	-6	88*	94*
SMILES	IDE cell inh	IDE cell activ	TPT1 inhibitor	proCasp3 act	procasp7 counter	TPT1 inh confirm	RNase T1 counter
CC(=O)N(C)/C=C1\Sc2ccccc2C1=O	3	0	-1	-14	-11	.	.
CN(C)c1ccc(/C=C(/NC(=O)c2ccccc2)C(=O)N2CCCC2)cc1	6	-3	60*	-3	-1	35*	44*
O=C(COc1cccc(NC(=O)c2cccc([N+](=O)[O-])c2)c1)c1ccc(F)cc1	-1	5	53*	-4	-4	0	3
CN1CCc2c(sc3nc(NN)n(Cc4ccccc4)c(=O)c23)C1	-5	7	38*	-4	0	46*	54*
CC(C)c1ccc(C2C3CSCC=C3C(C#N)=C(N)C2(C#N)C#N)cc1 (stereo not drawn)	13	.	36*	-5	-6	38*	48*
N#CC1=C(N)Oc2cc(N)ccc2C1c1ccc(F)cc1F (stereo not drawn)	7	3	42*	-11	-24	33*	44*
C/C(=N\NC(=O)c1c(C)nc2ccccn12)c1ccc(O)cc1O	-6	2	35*	0	-7	38*	41*
O=C(CCN1C(=O)/C(=C/c2cccs2)SC1=S)Nc1ccccc1O	0	2	24*	-14	-11	25*	36*
CCC(Oc1ccccc1)C(=O)Nc1ccc(-c2nnc(-c3ccco3)o2)cc1 (stereo not drawn)	6	1	71*	-4	-5	1	6
O=C1NC(=S)SC1=C1CCCC1	6	0	28*	-16	-23	17	25*
O=C(COC(=O)c1ccc([N+](=O)[O-])cc1)Nc1ccccc1C(=O)NC1CC1	-1	3	.	7	1	.	.
CCCCn1c(-c2csc(C(C)C)c2)n[nH]c1=S	6	-2	61*	-24	-26	6	8
Cc1ccc(N=Cc2c(O)c3ccccc3n(C)c2=O)cc1	.	0	.	.	.	.	.
CN(CC(=O)Nc1ccccc1Cl)C(=O)COC(=O)c1nc(Cl)c(Cl)c(Cl)c1Cl	1	-1	0	8	-4	.	.
CC12C=CC3(O1)C(C(=O)N(c1cccnc1)C3C(=O)NC1CCCCC1)C2C(=O)Nc1ccccc1 (stereo not drawn)	4	3	0	-4	6	.	.
COc1cc(Cl)ccc1OCc1cc(C(=O)NCCCN2CCCC2=O)no1	6	-2	0	7	5	.	.
Cc1cc(/C=C2\SC(=S)NC2=O)c(C)[nH]1	8	-3	131*	-1	-14	97*	108*
COc1ccc(C(=O)c2sc3nc(C)cc(-c4cccs4)c3c2N)cc1OC	10	-10	73*	-6	-6	73*	78*
